The test system of experiment [1] is Mus musculus. The experiment is described as follows: In vivo average survival rate of mouse infected by T.b. rhodesiense was determined for a period of 60 days at dose of 100 mg/kg by p.o. administration. The format is functional. Conditions: route oral. The procedure, abridged:
(§1)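 Mice infected with T. b. rhodesiense STIB900. Diamidines were given intraperitoneally and prodrugs orally, with an untreated infected control group. Parasitemia was monitored daily to day 14, then twice weekly to day 60. For relapsing mice, the day of death was recorded and survival time was averaged in days.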

Experiment [2] relates to Mus musculus. The experiment is described as follows: No. of mice that survived T.b. rhodesiense infection and are parasite free for 60 days was determined at dose of 100 mg/kg by p.o. administration; 4 animals tested. The class given is functional. The conditions noted are these: route oral. The procedure, abridged: (§2)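 Mice infected with T. b. rhodesiense STIB900. Diamidines were given intraperitoneally and prodrugs orally. An untreated infected group served as control. Parasitemia was checked daily up to day 14 post-infection, then twice weekly up to day 60. A cure was counted as a mouse that survived and stayed parasite-free for 60 days.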

Another experiment concerns Plasmodium falciparum. The experiment is described as follows: In vitro inhibitory activity against Plasmodium falciparum. The format is functional, organism-based.
Experiment [3] relates to Trypanosoma brucei rhodesiense. The experiment is described as follows: In vitro inhibitory activity against T. b. rhodesiense. The class given is functional, organism-based.
Experiment [4] concerns Mus musculus. The experiment is described as follows: In vivo average survival rate of mouse infected by T.b. rhodesiense was determined for a period of 60 days at dose of 20 mg/kg by i.p. administration. The class given is functional. Conditions: route intraperitoneal. The method in brief: as §1
For experiment [5], the system named is Mus musculus. The experiment is described as follows: No. of mice that survived T.b. rhodesiense infection and are parasite free for 60 days was determined at dose of 20 mg/kg by i.p. administration; 4 animals tested. The class given is functional. Conditions: route intraperitoneal. The procedure, abridged: as §2
Experiment [6] has as its system Nucleic Acid. Conditions: Bos taurus.
In experiment [7] the test system is Nucleic Acid.
In experiment [8] the test system is Mus musculus. The experiment is described as follows: In vivo average survival rate of mouse infected by T.b. rhodesiense was determined for a period of 60 days at dose of 50 mg/kg by p.o. administration. The format is functional. The conditions noted are these: route oral. The method in brief:
as §1

Experiment [9] concerns Mus musculus. The experiment is described as follows: No. of mice that survived T.b. rhodesiense infection and are parasite free for 60 days was determined at dose of 50 mg/kg by p.o. administration; 4 animals tested. The class given is functional. Conditions: route oral. The method in brief:
as §2

Experiment [10] has as its system Mus musculus. As to the kind of experiment: In vivo average survival rate of mouse infected by T.b. rhodesiense was determined for a period of 60 days at dose of 75 mg/kg by p.o. administration. The format is functional. Conditions: route oral. The procedure, abridged: as §1
Experiment [11] relates to Mus musculus. As to the kind of experiment: No. of mice that survived T.b. rhodesiense infection and are parasite free for 60 days was determined at dose of 75 mg/kg by p.o. administration; 4 animals tested. The format is functional. The conditions noted are these: route oral. The procedure, abridged: as §2
The subject of experiment [12] is Mus musculus. As to the kind of experiment: In vivo average survival rate of mouse infected by T.b. rhodesiense was determined for a period of 60 days at dose of 5 mg/kg by p.o. administration. The class given is functional. Conditions: route oral. The method in brief: as §1
Experiment [13] deals with Mus musculus. As to the kind of experiment: No. of mice that survived T.b. rhodesiense infection and are parasite free for 60 days was determined at dose of 5 mg/kg by p.o. administration; 4 animals tested. The class given is functional. The conditions noted are these: route oral. The procedure, abridged: as §2
For experiment [14], the system named is Mus musculus. As to the kind of experiment: No. of mice that survived T.b. rhodesiense infection and are parasite free for 60 days was determined at dose of 50 mg/kg by p.o. administration; 5 animals tested. The class given is functional. The conditions noted are these: route oral. The method in brief:
as §2

In experiment [15] the test system is Mus musculus. The experiment is described as follows: No. of mice that survived T.b. rhodesiense infection and are parasite free for 60 days was determined at dose 5 mg/kg of by p.o. administration; 4 animals tested. The conditions noted are these: route oral. The class given is functional. The method in brief:
as §2

Experiment [16] concerns Mus musculus. The experiment is described as follows: In vivo antitrypanosomal activity against T.b. rhodesiense mouse and no. of that survive and are parasite free for 60 days was determined at dose of 5 mg/kg by p.o. administration; 4 animals tested. The format is functional. The conditions noted are these: route oral. The method in brief:
as §2

For experiment [17], the system named is Nucleic Acid. The source holds these as a separate data set.

Structures are written as SMILES.

As a reminder, the IC50 is the concentration that inhibits the measured activity by half. High values mean weaker potency in that assay, low ones greater potency in that assay. `CCONC(=N)c1ccc(-c2ccc(-c3ccc(C(=N)NOCC)cn3)o2)cc1` came in with a Survival in the experiment with Mus musculus [1] of 60 days. In the experiment on Mus musculus [2], the Cures was found to be 4. Besides, the IC50 stood at 7.3 µM in the experiment with Plasmodium falciparum and 8.4 µM in experiment [3].
`N=C(N)c1ccc(-c2ccc(-c3ccc(C(=N)N)cn3)o2)nc1`: the Survival in the experiment on Mus musculus [4] was 60 days. Further, in the experiment with Mus musculus [5], the Cures was found to be 4. Also, the IC50 with Plasmodium falciparum came to 0.083 µM; in experiment [3], 0.021 µM. The ΔTm stood at 5.4 in the experiment with Nucleic Acid [6] and 15.5 with Nucleic Acid [7].
Take `N=C(NO)c1cccc(-c2ccc(-c3ccc(/C(N)=N\O)cn3)o2)c1`: the IC50 in the experiment with Plasmodium falciparum amounted to 41.5 µM; in experiment [3], 13.3 µM.
Compound `N=C(NO)c1ccc(-c2ccc(-c3ccc(/C(N)=N/O)nc3)o2)cn1` displayed a Survival in the experiment with Mus musculus [8] of 30 days. The compound also had a Cures with Mus musculus [9] of 1. Besides, the IC50 in the experiment with Plasmodium falciparum is more than 10.5 µM; in experiment [3], more than 21 µM.
Consider `N=C(N)c1ccc(-c2ccc(-c3ccc(C(=N)N)cc3)o2)cc1` [FURAMIDINE], for which the Survival with Mus musculus [4] amounted to 52.5 days. Besides, the Cures with Mus musculus [5] is recorded as 0. Moreover, the ΔTm in the experiment with Nucleic Acid [6] turned out to be 8.9.
The corresponding values for `N=C(N)c1ccc(OCCCCCOc2ccc(C(=N)N)cc2)cc1` [PENTAMIDINE] are 40.8 days, 0 and 2.
Turning to `CONC(=N)c1ccc(-c2ccc(-c3ccc(C(=N)NOC)cn3)s2)cc1`, the IC50 was determined as 4.9 µM in the experiment with Plasmodium falciparum and 9.4 µM in experiment [3]. For the same compound, the ΔTm in the experiment on Nucleic Acid [7] came out at 0.
For the compound `N=C(NO)c1ccc(-c2ccc(-c3ccc(/C(N)=N/O)nc3)o2)cc1`, in the experiment with Mus musculus [10], the Survival came to 52.75 days. This compound registered a Cures with Mus musculus [11] of 3. In the experiment on Plasmodium falciparum, the IC50 was more than 11.7 µM.
For the compound `N=C(N)c1ccc(Cc2ccc(-c3ccc(C(=N)N)nc3)o2)cc1`, the results for the half-maximal inhibitory concentration (IC50) (in the experiment with Plasmodium falciparum; in experiment [3]) were 0.148 µM and 0.147 µM, respectively. The ΔTm with Nucleic Acid [6] was 1.3; in the experiment with Nucleic Acid [7], 3.6.
In the experiment on Mus musculus [4], `N=C(N)c1ccc(-c2ccc(-c3ccc(C(=N)N)cn3)o2)cc1` came in with a Survival of 60 days. In the experiment with Mus musculus [5], this compound came in with a Cures of 4. In experiment [3], this compound returned an IC50 of 0.007 µM. In the experiment with Nucleic Acid [6], the ΔTm was 6.6.
`N=C(NO)c1ccc(-c2ccc(-c3ccc(/C(N)=N\O)cc3)o2)cc1` displayed a Survival with Mus musculus [1] of 50 days. In the experiment on Mus musculus [2], this compound displayed a Cures of 0.
`N=C(N)c1ccc(-c2ccc(-c3ccc(C(=N)N)nc3)o2)cc1` gave a Survival in the experiment on Mus musculus [4] of 56.5 days. In addition, the Cures in the experiment with Mus musculus [5] came out at 2. In addition, the IC50 came to 0.0183 µM in the experiment on Plasmodium falciparum and 0.0031 µM in [3]. The ΔTm in the experiment on Nucleic Acid [6] was found to be 3.1; in the experiment with Nucleic Acid [7], 22.6.
As for `CONC(=N)c1ccc(-c2ccc(-c3ccc(C(=N)NOC)nc3)o2)cc1`, the Survival with Mus musculus [12] stood at 34.25 days; in the experiment with Mus musculus [10], 60 days. The Cures is 1 in the experiment on Mus musculus [13] and 4 in the experiment on Mus musculus [11]. The IC50 came out at 8.5 µM with Plasmodium falciparum and 6.5 µM in experiment [3].
In turn, `CONC(=N)c1ccc(-c2ccc(-c3ccc(C(=N)NOC)nc3)o2)cn1` came in with a Survival with Mus musculus [1] of 21.75 days. Besides, the Cures with Mus musculus [2] was 0. In addition, the 50% inhibitory concentration (IC50) in the experiment with Plasmodium falciparum came out at 1.31 µM; in experiment [3], 1.91 µM. The ΔTm in the experiment on Nucleic Acid [7] was -0.5.
For the compound `CONC(=N)c1ccc(-c2ccc(-c3ccc(C(=N)NOC)cc3)o2)cc1` [PAFURAMIDINE], the Survival in the experiment with Mus musculus [8] was 60 days. This compound displayed a Cures with Mus musculus [14] of 2.
In the experiment with Mus musculus [4], `N=C(N)c1ccc(-c2ccc(-c3cccc(C(=N)N)c3)o2)nc1` displayed a Survival of 26.25 days. In the experiment on Mus musculus [5], this compound gave a Cures of 0. Besides, the half-inhibitory concentration (IC50) in the experiment with Plasmodium falciparum came to 0.0088 µM; in [3], 0.0407 µM. Moreover, the ΔTm in the experiment on Nucleic Acid [6] is 3.3; in the experiment on Nucleic Acid [7], 7.3.
In the experiment on Mus musculus [12], `CO/N=C(\N)c1ccc(-c2ccc(-c3ccc(/C(N)=N/OC)cn3)o2)cc1` displayed a Survival of 60 days. This compound showed a Cures with Mus musculus [15] of 4. Moreover, the IC50 in the experiment on Plasmodium falciparum came out at 4.9 µM; in experiment [3] it was 37.1 µM. Further, the ΔTm in the experiment on Nucleic Acid [7] stood at 0.9.
`CO/N=C(\N)c1ccc(-c2ccc(-c3ccc(/C(N)=N/OC)cn3)o2)nc1`: the Survival in the experiment on Mus musculus [8] stood at 60 days; with Mus musculus [12] it was 40 days. Also, the Cures in the experiment on Mus musculus [9] is given as 4; in the experiment on Mus musculus [16], 1. Further, the IC50 was 1.77 µM with Plasmodium falciparum and 11.1 µM in experiment [3].
In the case of `N=C(NO)c1ccc(-c2ccc(-c3ccc(/C(N)=N/O)cn3)o2)cc1`, in the experiment on Mus musculus [1], the Survival stood at 54 days. In the experiment on Mus musculus [2], the Cures came out at 0. The results for the IC50 (in the experiment with Plasmodium falciparum; in [3]) were 4.3 µM and 120 µM, respectively.
For `N/C(=N\O)c1ccc(-c2ccc(-c3ccc(/C(N)=N\O)cn3)o2)nc1`, the Survival with Mus musculus [10] is 18 days. Besides, the Cures in the experiment with Mus musculus [11] amounted to 0. The figures for the IC50 (in the experiment with Plasmodium falciparum; in [3]) were more than 10.2 µM and 55.8 µM, respectively. Moreover, in the experiment with Nucleic Acid [7], the ΔTm turned out to be 0.9.
For `N=C(N)c1ccc(-c2ccc(-c3ccc(C(=N)N)nc3)o2)cn1`, the Survival in the experiment with Mus musculus [4] came to 59 days. Further, in the experiment on Mus musculus [5], the Cures is listed as 3. Besides, the figures for the IC50 (in the experiment on Plasmodium falciparum; in [3]) were 0.0039 µM and 0.007 µM, respectively. Moreover, the ΔTm came to 8.2 in the experiment on Nucleic Acid [6] and 18.5 with Nucleic Acid [17].
Consider `N=C(NO)c1ccc(-c2ccc(-c3ccc(/C(N)=N\O)cc3)s2)nc1`, for which the IC50 with Plasmodium falciparum was more than 10.4 µM.

For the origin of these results see ChEMBL document CHEMBL1145745 (J Med Chem, 2003).
